These results are taken from PubChem BioAssay.

The source made the active and inactive calls.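 The calls were made as follows, unless noted: active = potentiation averaged over duplicate wells exceeding buffer-only control mean by more than 3 SD; inactive = the rest.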

The nature of assay [1]: thallium flux activation in parental CHO cells, counter-screen for KCNQ1 potentiator project (AID 493006;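 active = duplicate-averaged activation above buffer control mean plus 5 SD of those controls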). Conditions: parental CHO-K1 cells, FluxOR thallium flux, at 10 µM; stronger effect = higher value. In short, it runs like this: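 Test system: parental CHO-K1 cells, FluxOR dye-loaded / Probe or stimulus: potassium plus thallium depolarizing stimulus, 5x stock 12.5 mM K2SO4, Tl2SO4 / Timing: overnight 37 °C plating, 90 min dye, 20 min dark compound / Measured by: kinetic thallium-flux fluorescence / Read-out: max-minus-min fluorescence over baseline, percent of buffer-to-R-L3 span / Benchmarks: buffer and R-L3 controls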
Background: The purpose of a counterscreen is to sort out artefacts and off-target activity.

For assay [2], the target named is Potassium voltage-gated channel subfamily KQT member 1 (Homo sapiens) (UniProt P51787). As to the kind of experiment: KCNQ1 potassium channel potentiators, confirmation, FluxOR thallium flux, CHO cells, duplicates (AID 493007).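 As to outcome: cells depolarized by a potassium plus thallium sulfate stimulus after compound.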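 As to potentiation: 0% = buffer-only wells and 100% = R-L3 activator control.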 Particulars: KCNQ1 cell line, FluxOR thallium flux fluorescence, at 10 µM; stronger effect = higher value, % of reference activator effect, buffer zero. In short, it runs like this:
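Assay system: CHO cells carrying KCNQ1 | Controls: Buffer and R-L3 controls | Schedule: FluxOR dye loading 90 min, compound exposure 20 min, room temperature | Read-out: Baseline-normalized fluorescence change, percent of buffer-to-R-L3 range | Replicates: Each compound tested in duplicate | Technique: Kinetic thallium influx fluorescence with FluxOR dye, 10 s baseline, 110 s post-stimulus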

Assay [3] has as its target Potassium voltage-gated channel subfamily KQT member 2 (Rattus norvegicus) (UniProt O88943). As to the kind of experiment: rat KCNQ2 channel potentiation, selectivity assay for KCNQ1 potentiator project, KCNQ2-CHO-K1 cells (AID 493009;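 active = mean duplicate potentiation above the buffer control mean plus 5 SD of buffer wells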;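 also: assay conditions were tuned for KCNQ1 rather than KCNQ2 modulators; signal is max minus min fluorescence divided by baseline after thallium stimulus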). Conditions: FluxOR thallium flux fluorescence, at 10 µM; stronger effect = higher value, scaled: buffer 0, activator control 100.
Assay [4] deals with Potassium voltage-gated channel subfamily KQT member 1 (Homo sapiens) (UniProt P51787). As to the kind of experiment: KCNQ1 channel current potentiators, confirmation, orthogonal assay for KCNQ1 potentiator project, IonWorks patch clamp, KCNQ1-CHO cells (AID 493184;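 active = current rise at least 3 SD above the untreated control mean in each of two repeat wells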). Particulars: automated patch clamp current, at 10 µM; stronger effect = higher value. In short, it runs like this: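 Material: KCNQ1-expressing CHO cells; doses: 10 µM final, single point; probe or stimulus: voltage step from -90 mV holding to +40 mV, 2,000 ms; signal: automated voltage clamp, amphotericin B perforated patch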
(Patch clamp records ionic current or voltage across a cell membrane.)

Sequence of Potassium voltage-gated channel subfamily KQT member 2 (Rattus norvegicus) (O88943 whole entry, looked up): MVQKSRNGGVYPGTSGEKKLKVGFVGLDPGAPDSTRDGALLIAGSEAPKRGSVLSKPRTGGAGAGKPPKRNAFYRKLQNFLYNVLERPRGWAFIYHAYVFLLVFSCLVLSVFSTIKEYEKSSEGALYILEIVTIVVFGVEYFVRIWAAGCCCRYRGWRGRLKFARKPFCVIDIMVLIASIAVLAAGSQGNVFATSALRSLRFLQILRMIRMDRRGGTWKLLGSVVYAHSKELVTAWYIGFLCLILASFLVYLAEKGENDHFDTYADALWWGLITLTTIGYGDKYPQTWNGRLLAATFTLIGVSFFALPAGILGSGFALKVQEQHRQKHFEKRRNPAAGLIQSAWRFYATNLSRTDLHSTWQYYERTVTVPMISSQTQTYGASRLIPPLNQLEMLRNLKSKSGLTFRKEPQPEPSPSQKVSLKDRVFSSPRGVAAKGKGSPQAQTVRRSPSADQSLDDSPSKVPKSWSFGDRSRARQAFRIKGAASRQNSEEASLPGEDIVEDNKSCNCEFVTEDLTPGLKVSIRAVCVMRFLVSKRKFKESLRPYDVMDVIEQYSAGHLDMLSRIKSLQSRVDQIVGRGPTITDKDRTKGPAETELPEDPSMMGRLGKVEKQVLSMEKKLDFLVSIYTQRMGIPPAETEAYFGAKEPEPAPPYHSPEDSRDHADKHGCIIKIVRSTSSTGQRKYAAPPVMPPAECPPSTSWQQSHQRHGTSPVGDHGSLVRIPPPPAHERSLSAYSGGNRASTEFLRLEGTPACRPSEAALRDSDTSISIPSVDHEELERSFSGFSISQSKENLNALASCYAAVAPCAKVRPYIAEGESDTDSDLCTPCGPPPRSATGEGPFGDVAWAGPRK
Sequence of Potassium voltage-gated channel subfamily KQT member 1 (Homo sapiens) (P51787 whole entry, looked up): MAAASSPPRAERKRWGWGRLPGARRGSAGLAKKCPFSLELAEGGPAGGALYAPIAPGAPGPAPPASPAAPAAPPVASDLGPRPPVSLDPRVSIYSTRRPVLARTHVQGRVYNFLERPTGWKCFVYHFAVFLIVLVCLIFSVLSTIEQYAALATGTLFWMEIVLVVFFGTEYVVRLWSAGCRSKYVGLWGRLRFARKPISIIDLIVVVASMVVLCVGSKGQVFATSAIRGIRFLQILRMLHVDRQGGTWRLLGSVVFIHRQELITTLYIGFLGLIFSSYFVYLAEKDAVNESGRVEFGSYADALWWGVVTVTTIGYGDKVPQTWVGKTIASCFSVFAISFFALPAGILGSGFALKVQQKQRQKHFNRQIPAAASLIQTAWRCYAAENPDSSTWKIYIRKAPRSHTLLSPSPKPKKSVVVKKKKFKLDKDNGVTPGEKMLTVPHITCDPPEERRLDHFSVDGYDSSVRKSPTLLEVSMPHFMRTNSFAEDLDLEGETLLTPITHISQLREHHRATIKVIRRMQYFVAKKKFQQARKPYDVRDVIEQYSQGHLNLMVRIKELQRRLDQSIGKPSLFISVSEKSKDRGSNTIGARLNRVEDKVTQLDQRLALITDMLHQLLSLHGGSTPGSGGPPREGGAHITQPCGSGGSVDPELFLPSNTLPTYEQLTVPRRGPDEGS

Regarding `Cc1ccnc(NS(=O)(=O)c2ccc(NC(=O)C34CC5CC(CC(C5)C3)C4)cc2)n1`, the result in assay [1], in assay [2], in assay [3] and in assay [4] was inactive.
For the compound `CCOC(=O)c1sc2nc(C)[nH]c(=S)c2c1C`, the activation in assay [1] was 198% (active). For the same compound, the potentiation in assay [2] is 52% (active); in assay [3], 214% (active). In addition, the result in assay [4] was inactive.
In the case of `S=c1nc(-c2ccc(Br)cc2)oc2c1CCCC2`, the result in assay [1], in assay [3] and in assay [4] was inactive. The potentiation in assay [2] was 37% (active).
As for `S=c1[nH]c2cc(-c3ccccc3)ccc2o1`, the activation in assay [1] is 306% (active). For the same compound, the potentiation in assay [2] was 89.5% (active); in assay [3] it was 318% (active). Moreover, the outcome in assay [4] was inactive.
Regarding `Cc1ccccc1OC(=O)n1c(=S)oc2cc(Cl)ccc21`, the activation in assay [1] was 152% (active). Besides, the result in assay [2] and in assay [4] was inactive. Besides, the potentiation in assay [3] is 157% (active).
On to `O=C(Oc1c(-c2ccco2)oc2ccccc2c1=O)c1cccnc1`, for which the outcome in assay [1] and in assay [4] was inactive. Besides, the results for the potentiation in assay [2] and in assay [3] were 39.5% (active) and 187% (active), respectively.
Regarding `CC(C)CN1C(=O)/C(=C/c2cccs2)NC1=S`, the activation in assay [1] is 392% (active). The values for the potentiation in assay [2] and in assay [3] were 180% (active) and 450% (active), respectively. The outcome in assay [4] was inactive.
For the compound `O=S(=O)(NC(=S)NC1CCCCC1)c1ccc(Br)cc1`, the activation in assay [1] is 200% (active). Moreover, the potentiation was 52% (active) in assay [2] and 190% (active) in assay [3]. Further, the result in assay [4] was inactive.
In the case of `CC(C)Cn1c(=O)c(C(=O)N/N=C/c2cccc(F)c2)c(O)c2ccccc21`, the result in assay [1], in assay [2], in assay [3] and in assay [4] was inactive.
As for `O=C(CN1C(=O)COc2ccccc21)N(Cc1cccnc1)Cc1cccc(F)c1`, the outcome in assay [1], in assay [2], in assay [3] and in assay [4] was inactive.
Turning to `O=C(CNc1ccc2c(c1)OCO2)N/N=C\c1cn(Cc2ccccc2)c2ccccc12`, the result in assay [1], in assay [2], in assay [3] and in assay [4] was inactive.
Turning to `Cc1sc(NC(=O)CS(=O)(=O)c2ccccc2)c(C#N)c1C`, the result in assay [1], in assay [2], in assay [3] and in assay [4] was inactive.
`N#Cc1ccc(-c2nc3cc(Cl)ccc3c(=O)n2O)cc1`: in assay [1], the activation was 189% (active). Also, the potentiation in assay [2] is 29.5% (active); in assay [3] it was 176% (active). Moreover, the result in assay [4] was inactive.
For the compound `O=c1[nH]c2ccc(Cl)cc2c(-c2ccccc2)c1N1CCN(CCO)CC1`, the outcome in assay [1], in assay [2], in assay [3] and in assay [4] was inactive.
Consider `O=C(Nc1nccs1)c1ccc(-c2ccc(F)c(Cl)c2)o1`, for which the result in assay [1], in assay [2], in assay [3] and in assay [4] was inactive.
Regarding `O=C(CCn1c(=O)sc2ccccc21)NCc1ccco1`, the outcome in assay [1], in assay [2], in assay [3] and in assay [4] was inactive.
Regarding `Oc1cccc2ccc(Nc3ccccn3)nc12`, the result in assay [1], in assay [2], in assay [3] and in assay [4] was inactive.
Regarding `COc1cc(C2C(C#N)=C(N)Oc3cc(O)ccc32)cc2c1OCO2` (stereo not given), the result in assay [1], in assay [2], in assay [3] and in assay [4] was inactive.
Regarding `Cc1c(N=Cc2cc(Br)cc(Br)c2O)cccc1C(=O)O`, the result in assay [1], in assay [3] and in assay [4] was inactive. In addition, the potentiation in assay [2] was 42% (active).
On to `COc1cccc(/C=N/n2c(-c3cccs3)n[nH]c2=S)c1`, for which the activation in assay [1] was 286% (active). Also, the potentiation is 160% (active) in assay [2] and 265% (active) in assay [3]. Also, in assay [4], the result was inactive.
Consider `CN1C(=O)/C(=N\OC(=O)c2cccc3ccccc23)c2ccccc21`, for which the result in assay [1], in assay [2], in assay [3] and in assay [4] was inactive.
For the compound `O=C(COc1ccccc1F)Nc1c2c(nn1-c1ccccc1)CS(=O)(=O)C2`, the result in assay [1], in assay [2], in assay [3] and in assay [4] was inactive.
`CCOC(=O)c1cc(CC)sc1NC(=O)CC1Sc2ccc(C(F)(F)F)cc2NC1=O` (stereo not given): the outcome in assay [1], in assay [2], in assay [3] and in assay [4] was inactive.
Take `CCN=C1SC(CC(=O)Nc2ccccc2OCC)C(=O)N1CC` (stereo not given): the outcome in assay [1], in assay [2], in assay [3] and in assay [4] was inactive.
Regarding `CCOc1ccc2nc(/N=C/c3nc(-c4ccccc4)oc3O)sc2c1`, the activation in assay [1] is 150% (active). Besides, the potentiation in assay [2] was 52.5% (active); in assay [3] it was 190% (active). In assay [4], the outcome was inactive.
Consider `CC(C)(C)c1ccc(C(=O)NC(=S)Nc2nc3c(s2)CCCC3)cc1`, for which the activation in assay [1] was 210% (active). Further, the potentiation in assay [2] is 91% (active); in assay [3], 217% (active). Further, the outcome in assay [4] was inactive.
Take `O=C(NC(=S)NCc1ccccc1)c1cccs1`: in assay [1], the activation is 167% (active). Also, the results for the potentiation in assay [2] and in assay [3] were 81% (active) and 232% (active), respectively. In addition, the outcome in assay [4] was inactive.
For the compound `CCOCCc1c(O)nc(SC)[nH]c1=O`, the outcome in assay [1], in assay [2], in assay [3] and in assay [4] was inactive.
As to `OC(CON=C1c2ccccc2-c2ccccc21)CN1CCNCC1` (stereo not given), the result in assay [1], in assay [2], in assay [3] and in assay [4] was inactive.
Take `COc1ccc2nc(/N=C/c3c(C)[nH]n(-c4ccc(C)cc4C)c3=O)sc2c1`: in assay [1], the activation was 232% (active). The potentiation in assay [2] is 113% (active); in assay [3], 306% (active). Also, in assay [4], the result was inactive.
